Experimental data pooled from the literature.
Each line is one published result; the experiments were not run side by side. pIC50: −log10 of the molar value.
Cell line: Vero
Effect on: cell growth or viability

Compound | test | conditions | quantity | result
O=C1[C@H](CC[C@H](O)c2ccc(F)cc2)[C@@H](c2ccc(O)cc2)N1c1ccc(F)cc1 | MTT | 72 h | IC50 | 36.5 µg/mL
C[C@@H]1C[C@H]2[C@@H]3CCC4=CC(=O)C=C[C@]4(C)[C@@]3(F)[C@@H](O)C[C@]2(C)[C@@]1(O)C(=O)CO | MTT | 48 h | pIC50 | 4.10
O=C1C[C@@H](c2ccccc2)Oc2c(Cc3ccccc3O)c(O)c(Cc3ccccc3O)c(O)c21 | MTT | 72 h | pIC50 | 4.31
C/C(=N/NC(=O)c1cn(-c2ccccc2)nc1-c1ccc(Cl)cc1)c1c(O)cc(C)oc1=O | MTT | 48 h | pIC50 | 3.99
NC1=NN(C(=O)C=Cc2ccccc2)C(=O)C1N=Nc1ccccc1C(=O)O (stereo not shown) | MTT | 72 h | pIC50 | 4.22
C/C(=N/NC(=O)c1cn(-c2ccccc2)nc1-c1ccccc1)c1c(O)cc(C)oc1=O | MTT | 48 h | pIC50 | 3.18
CO[C@H]1[C@H](O[C@H]([C@H]2O[C@@H](n3ccc(=O)[nH]c3=O)[C@H](O)[C@@H]2O)[C@H](NCCCNC(=O)[C@@H](NC(=O)[C@@H](NC(=O)N[C@H](C(=O)O)C(C)C)[C@@H]2CCN=C(N)N2)[C@@H](OC(=O)CCCCCCCCCCCCN(O)C(=N)N)C(C)C)C(=O)O)O[C@H](CN)[C@H]1O | WST-1 |  | pIC50 | < 4.46
NC1=NC(=NS(=O)(=O)c2ccc(N)cc2)NC(=O)C1N=Nc1ccccc1C(=O)O (stereo not shown) | MTT | 72 h | pIC50 | 4.24
CO[C@H]1[C@H](O[C@H]([C@H]2O[C@@H](n3ccc(=O)[nH]c3=O)[C@H](O)[C@@H]2O)[C@H](NCCCNC(=O)[C@@H](NC(=O)[C@@H](NC(=O)N[C@H](C(=O)O)C(C)C)[C@@H]2CCN=C(N)N2)[C@@H](O)C(C)C)C(=O)O)O[C@H](CN)[C@H]1O | WST-1 |  | pIC50 | < 4.46
COc1cccc2c1C(=O)c1c(O)c3c(c(O)c1C2=O)C[C@@](O)(C(=O)CO)C[C@@H]3O[C@H]1C[C@H](N)[C@H](O)[C@H](C)O1 | MTT | 72 h | pIC50 | 5.68
